From ChEMBL document CHEMBL2203250, “Synthesis and evaluation of 3-¹²³I-iodo-5-[2-(S)-3-pyrrolinylmethoxy]-pyridine (niodene) as a potential nicotinic α4β2 receptor imaging agent” (Bioorg Med Chem Lett, 2012)
Active and inactive are the calls of the source. No cut-off for these calls is given here.

How the values were obtained:
Nucleic Acid [1] = assay: Ratio of drug uptake in thalamus to cerebellum in Sprague-Dawley rat brain at 2 uCi/umol after 60 mins by autoradiographic analysis; format: ADME, tissue-based; details: in vivo, 1 h
[2] = target: Neuronal acetylcholine receptor; alpha4/beta2 (Rattus norvegicus, UniProt P09483+P12390); assay: Displacement of [3H]cytisine from alpha4beta2 nAChR in rat brain homogenate; format: tissue-based
Chain of Neuronal acetylcholine receptor; alpha4/beta2 (P09483 whole entry): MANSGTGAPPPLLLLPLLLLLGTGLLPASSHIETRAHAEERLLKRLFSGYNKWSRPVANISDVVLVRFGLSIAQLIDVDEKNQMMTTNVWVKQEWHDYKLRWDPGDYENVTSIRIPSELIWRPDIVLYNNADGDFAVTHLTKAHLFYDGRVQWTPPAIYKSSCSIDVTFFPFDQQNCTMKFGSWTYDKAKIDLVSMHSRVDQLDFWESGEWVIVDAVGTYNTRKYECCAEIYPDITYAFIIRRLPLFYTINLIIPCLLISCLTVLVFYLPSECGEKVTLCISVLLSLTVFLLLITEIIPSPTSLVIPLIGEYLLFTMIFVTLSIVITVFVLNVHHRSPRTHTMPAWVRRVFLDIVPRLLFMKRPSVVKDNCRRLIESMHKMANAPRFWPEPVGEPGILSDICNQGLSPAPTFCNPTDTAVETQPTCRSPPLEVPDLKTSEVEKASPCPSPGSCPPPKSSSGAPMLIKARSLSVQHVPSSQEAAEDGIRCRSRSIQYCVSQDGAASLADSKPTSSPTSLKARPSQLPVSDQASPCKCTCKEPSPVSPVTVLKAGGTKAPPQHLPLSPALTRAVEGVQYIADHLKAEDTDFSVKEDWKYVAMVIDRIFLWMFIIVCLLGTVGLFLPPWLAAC
Chain of Neuronal acetylcholine receptor; alpha4/beta2 (P12390 whole entry): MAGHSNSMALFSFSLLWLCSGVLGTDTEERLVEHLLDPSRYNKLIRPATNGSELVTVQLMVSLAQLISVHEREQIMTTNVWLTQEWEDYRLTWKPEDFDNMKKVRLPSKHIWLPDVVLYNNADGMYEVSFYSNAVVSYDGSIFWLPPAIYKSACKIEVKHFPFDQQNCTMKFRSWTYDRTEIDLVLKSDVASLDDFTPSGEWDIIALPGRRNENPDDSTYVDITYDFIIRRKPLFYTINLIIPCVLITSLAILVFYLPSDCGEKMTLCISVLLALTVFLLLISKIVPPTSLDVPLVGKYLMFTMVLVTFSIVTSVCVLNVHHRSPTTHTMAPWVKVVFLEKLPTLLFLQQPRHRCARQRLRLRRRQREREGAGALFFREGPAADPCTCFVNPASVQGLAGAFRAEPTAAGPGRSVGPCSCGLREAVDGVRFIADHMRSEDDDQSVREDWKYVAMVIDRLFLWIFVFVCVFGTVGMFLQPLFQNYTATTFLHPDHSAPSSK
Summary of the method: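 Male Sprague–Dawley rat cerebrum was homogenized, washed twice by centrifugation at 40,000g and resuspended. It was incubated with 1 nM 3H-cytisine and competitor (10^-10 to 10^-3 M) in 50 mM Tris, pH 7.0, with 120 mM NaCl, 5 mM KCl, 1 mM MgCl2 and 2.5 mM CaCl2, at 2 °C for 75 min. […] The assay was filtered, and filters were washed in cold buffer and scintillation-counted.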

[3] = target: T1, Neuronal acetylcholine receptor; alpha4/beta2 (Rattus norvegicus) (UniProt P09483+P12390); assay: Binding affinity to alpha4beta2 nAChR in Sprague-Dawley rat cerebellum at 0.1 Ci/umol after 60 mins by autoradiographic analysis; format: protein-complex assay; details: tested as the 123I-labelled form
Summary of the method: (§1)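 Frozen rat brain sections were thawed for about 15 min at ambient temperature. They were preincubated 10 min in 120 mM Tris HCl with 5 mM NaCl, 5 mM KCl, 2.5 mM CaCl2 and 1 mM MgCl2, pH 7.4, then incubated with 5 nM 123I-niodene at 37 °C for 60 min. […] Sections were washed in ice-cold buffer and exposed to phosphor screens for at least 16 h. Regional binding was read as DLU/mm²; n ≥5 sections, mean and SD.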

[4] = target: T1, Neuronal acetylcholine receptor; alpha4/beta2 (Rattus norvegicus); assay: Ratio of nifene Ki to compound Ki for rat alpha4beta2 nAChR; format: protein-complex assay
[5] = target: T1, Neuronal acetylcholine receptor; alpha4/beta2 (Rattus norvegicus); assay: Displacement of [18F]nifene from alpha4beta nAChR in Sprague-Dawley rat subiculum at 10 nM after 60 mins by autoradiographic analysis; format: protein-complex assay
Summary of the method: (§2)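 Rat brain slices were preincubated 10 min in Tris HCl buffer with salts, pH 7.4. […] Slices got two 1-min ice-cold Tris HCl washes and a cold water rinse, then overnight phosphor-screen exposure. Regional binding was read as DLU/mm² and expressed relative to cerebellum.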

[6] = target: T1, Neuronal acetylcholine receptor; alpha4/beta2 (Rattus norvegicus); assay: Displacement of [18F]nifene from alpha4beta nAChR in Sprague-Dawley rat thalamus at 1 uM after 60 mins by autoradiographic analysis; format: protein-complex assay; summary of the method: as §2
[7] = target: T1, Neuronal acetylcholine receptor; alpha4/beta2 (Rattus norvegicus); assay: Displacement of [18F]nifene from alpha4beta nAChR in Sprague-Dawley rat frontal cortex at 10 nM after 60 mins by autoradiographic analysis; format: tissue-based; summary of the method: as §2
[8] = target: T1, Neuronal acetylcholine receptor; alpha4/beta2 (Rattus norvegicus); assay: Displacement of [18F]nifene from alpha4beta nAChR in Sprague-Dawley rat striatum at 10 nM after 60 mins by autoradiographic analysis; format: protein-complex assay; summary of the method: as §2
[9] = target: T1, Neuronal acetylcholine receptor; alpha4/beta2 (Rattus norvegicus); assay: Displacement of [18F]nifene from alpha4beta nAChR in Sprague-Dawley rat thalamus at 10 nM after 60 mins by autoradiographic analysis; format: protein-complex assay; summary of the method: as §2
[10] = target: T1, Neuronal acetylcholine receptor; alpha4/beta2 (Rattus norvegicus); assay: Binding affinity to alpha4beta2 nAChR in Sprague-Dawley rat thalamus at 0.1 Ci/umol after 60 mins by autoradiographic analysis; format: protein-complex assay; details: tested as the 123I-labelled form; summary of the method: as §1
[11] = target: T1, Neuronal acetylcholine receptor; alpha4/beta2 (Rattus norvegicus); assay: Binding affinity to alpha4beta2 nAChR in Sprague-Dawley rat cortex at 0.1 Ci/umol after 60 mins by autoradiographic analysis; details: tested as the 123I-labelled form; summary of the method: as §1
Nucleic Acid [12] = assay: Ratio of drug uptake in cortex to cerebellum in Sprague-Dawley rat brain at 0.1 Ci/umol after 60 mins by autoradiographic analysis; format: ADME, tissue-based; details: in vivo, 1 h
Nucleic Acid [13] = assay: Ratio of drug uptake in thalamus to cerebellum in Sprague-Dawley rat brain at 0.1 Ci/umol after 60 mins by autoradiographic analysis; format: ADME, tissue-based; details: in vivo, 1 h

`[18F]c1ncccc1OC[C@@H]1C=CCN1` gave a Ratio (Nucleic Acid [1]) of 7.3.
Molecule `Fc1ncccc1OC[C@@H]1C=CCN1` has a Ki [2] of 0.5 nM.
`Ic1cncc(OC[C@@H]2C=CCN2)c1` was tested, and the Activity [3] was “inactive”, the Ratio Ki [4] was 2 and the Activity [5] was “Active”. The Activity [6] was over 80%, the Activity [7] was “Active” and the Activity [8] was “Active”. For the same molecule, the Activity [9] was over 65%, the Activity [10] was “Active” and the Activity [11] was “Active”.
In the case of `[123I]c1cncc(OC[C@@H]2C=CCN2)c1`, the Ratio (Nucleic Acid [12]) is reported as 1.6 and the Ratio (Nucleic Acid [13]) is reported as 4.
In the case of `CN1CCC[C@H]1c1cccnc1`, the Activity [5] is reported as “Active”, the Activity [7] is reported as “Active” and the Activity [8] is reported as “Active”. It also gave an Activity [9] of 24%.
